Most compounds without a hit are left out; they make up all but 3.2% or so of the library.
hDAT+cocaine = modulates human dopamine transporter uptake under cocaine; Q01959; LLC-PK1 hDAT cells, [14C]-dopamine uptake with cocaine IC80; actives deviate in either direction; B-score at 10 µM; actives 1.3% (n = 110,000); AID 449768;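 active = Z score or B-score, a plate-position-corrected score, falls beyond the plate's 99.7% confidence bounds, in either direction; inactive = both scores lie inside the 99.7% bounds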
Target sequence (Q01959 whole entry, looked up): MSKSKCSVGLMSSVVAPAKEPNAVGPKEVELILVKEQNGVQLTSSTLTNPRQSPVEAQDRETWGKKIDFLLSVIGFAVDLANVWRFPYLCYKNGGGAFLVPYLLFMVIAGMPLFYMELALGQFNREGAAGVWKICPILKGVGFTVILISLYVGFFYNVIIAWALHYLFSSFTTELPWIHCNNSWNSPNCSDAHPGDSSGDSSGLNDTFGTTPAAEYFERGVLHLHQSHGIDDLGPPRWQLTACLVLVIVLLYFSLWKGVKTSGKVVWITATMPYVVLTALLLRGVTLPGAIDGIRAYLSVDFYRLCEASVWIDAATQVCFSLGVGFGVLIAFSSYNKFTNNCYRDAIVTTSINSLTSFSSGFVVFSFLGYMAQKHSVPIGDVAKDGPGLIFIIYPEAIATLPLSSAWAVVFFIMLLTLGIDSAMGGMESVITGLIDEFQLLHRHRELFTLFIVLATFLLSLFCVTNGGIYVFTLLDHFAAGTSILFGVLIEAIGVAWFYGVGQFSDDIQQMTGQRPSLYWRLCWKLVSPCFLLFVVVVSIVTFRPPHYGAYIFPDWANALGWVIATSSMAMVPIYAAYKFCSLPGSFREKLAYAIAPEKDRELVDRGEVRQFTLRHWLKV
Plk1 PBD FP = blocks phosphopeptide binding to human Plk1 polo box domain. P53350. Plk1 PBD phosphopeptide binding, fluorescence polarization. inhibition, %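 (tested at about 20 µM)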. actives 0.13% (n = 97,000). AID 693; in the data active = inhibition above about 34%, passing the limit was not always enough
HIV Rev-RRE inh = HIV Rev-RRE protein-RNA interaction inhibition; actives 0.79% (n = 97,000); P05866; inhibition, % at 8 µM; AID 704; Rev peptide-RRE RNA binding, FRET;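 active = inhibition above the screen-wide mean plus 3 SD, cut at about 35% in these data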
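assay system = Cy5-tagged RRE RNA duplex with fluorescein-tagged Rev peptide | incubation = 5 + 15 min at 25 °C | also added = labelled Rev peptide | measure = % inhibition of FRET ratio versus controls | benchmarks = DMSO wells as 0% and neomycin B wells as 100% inhibition | measured by = FRET fluorescence readout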
FAK inh = blocks human focal adhesion kinase activity | Q05397 | biochemical FAK kinase activity assay | inhibition, %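 (tested at 7 µM)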 | actives 0.84% (n = 97,000) | AID 727; in the data active = inhibition above about 19%
PLK1 inh = blocks human PLK1 kinase activity; AID 619; actives 0.53% (n = 97,000); inhibition, % at 10 µM; P53350; recombinant PLK1 kinase, TR-FRET peptide phosphorylation;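 active = inhibition of 50% or more in the single-concentration screen; inactive = inhibition below 50%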
EphB4 ephrin blk = antagonists of human EphB4-ephrin-B2 interaction; EphB4 LBD / TNYL-RAW-Alexa532 peptide, fluorescence polarization; actives 0.15% (n = 97,000); P54760; inhibition, % at 7 µM; AID 720;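 active = inhibition above the screen-wide mean inhibition plus 3 SD, cut at about 15% in these data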
A number is an active result; n = inactive; x = not tested or not shown; [ ] = another dose, or the depositor's remark.

SMILES	hDAT+cocaine	Plk1 PBD FP	HIV Rev-RRE inh	FAK inh	PLK1 inh	EphB4 ephrin blk
Cc1cc(N2CCC(C)CC2)nc2cccc(O)c12	n	n	n	n	63	n
COC(=O)CN1C(=O)S/C(=C/c2ccc(N3CCCCC3)o2)C1=O	n	n	140.1[fluorescence artefact?]	n	n	n
COc1ccc(N2CCN(C(=O)COc3ccccc3)CC2)cc1	1.9	n	n	n	n	n
Cc1ccsc1/C=C1/SC(=O)N(CC(=O)N2CCOCC2)C1=O	n	n	n	n	n	n
NC(=O)CNC(=O)[C@@H]1CC2(CC(c3ccccc3)=NO2)CN1C(=O)c1ccc(Br)cc1 (stereo partly specified)	n	n	n	n	n	n
Cc1cccc(Nc2ncnc3nc[nH]c23)c1C	n	n	n	n	56.0	n
CCN1c2ccccc2NC2C1C(C(C)=O)C(=O)N2c1ccc(Cl)cc1 (stereo unspecified)	n	n	50	n	n	n
COc1ccc(NC(=O)c2ccco2)cc1NC(=O)c1ccc(C)cc1	n	n	n	n	n	n
CCOC(=O)N1CCN(/C=C(\C#N)c2nc3ccccc3s2)CC1	n	n	53	n	n	n
Cc1ccnc(N2C(=O)c3cccc4c([N+](=O)[O-])ccc(c34)C2=O)c1	n	n	45	n	n	n
COc1ccc2oc(C(=O)CCC(=O)O)c(N)c2c1	x	n	n	n	63	n
COc1ccc(NC(=O)c2ccco2)cc1NC(=O)c1cccs1	1.81	n	n	n	n	n
CC(C)c1ccc(-c2nn(-c3ccccc3)cc2C2C(C#N)=C(N)OC3=C2C(=O)CC(C)(C)C3)cc1 (stereo unspecified)	n	n	n	n	n	n
CN1CCN(C(=O)c2ccc3c(c2)N(Cc2ccc(Cl)cc2)C(=O)c2ccccc2S3=O)CC1 (stereo unspecified)	n	x	x	x	x	x
CCOC(=O)Cn1cc(C=O)c2ccccc21	-10	n	n	n	n	n
Cc1cc(NC(=O)C23CCC(C)(c4nc5cc(Cl)c(Cl)cc5nc42)C3(C)C)no1 (stereo unspecified)	x	n	n	n	n	n
CNCc1ccccc1OCC(=O)Nc1ccccc1OC	n	n	n	n	n	n
C=CCn1c(=O)/c(=C/c2ccc(O)cc2)s/c1=C(/C#N)c1nnc2n1CCCCC2	n	n	73	n	n	n
CCn1c(CSc2nnc3ccccn23)nc2cc(C(=O)O)ccc21	n	n	n	n	n	27[fluorescence artefact?]
N=c1c2c(n(Cc3cccc(Cl)c3)c3c1CCC3)CCCC2	-9.3	n	n	n	n	n
CCOC(=O)c1c(C)[nH]c(C)c1C(=O)COC(=O)CCOc1ccccc1OC	n	n	n	n	65	n
COC(=O)c1c(S(=O)(=O)NCc2ccccc2)sc(C(=O)O)c1C	n	n	n	n	n	n
CS(=O)(=O)N1CCN(C(=O)c2cc(-c3cccs3)nc3ccccc23)CC1	-3	n	n	n	n	n
CCOC(=O)c1sc(/N=C/c2c(C)[nH]n(-c3ccccc3)c2=O)c(C#N)c1C	x	n	70	n	n	n
COc1ccc(NC(=O)C(C)N2c3cccc4cccc(c34)S2(=O)=O)cc1OC (stereo unspecified)	n	n	n	n	n	n
SMILES	hDAT+cocaine	Plk1 PBD FP	HIV Rev-RRE inh	FAK inh	PLK1 inh	EphB4 ephrin blk
COc1ccc2cc(/C=C/C(=O)c3ccco3)c(Cl)nc2c1	x	n	n	n	n	n
NC(=O)c1sc2nc3c(c(-c4cccnc4)c2c1N)CCC3	-9.1	n	n	n	n	n
O=c1c2ccccc2nc(/C=C/c2cccc([N+](=O)[O-])c2)n1CCCO	n	n	n	n	n	n
CCCCN1C(=O)/C(=C/C=C2\N(C)c3ccccc3C2(C)C)SC1=S	n	n	140[fluorescence artefact?]	n	n	n
C=CCSC1=Nc2sccc2C2=NC(=O)CN12	x	n	n	n	n	n
N#C/C(=C\N1CCN(Cc2ccc3c(c2)OCO3)CC1)c1nc2ccccc2s1	n	n	65	n	n	n
CCOC(=O)CSc1snnc1-c1ccccc1	n	n	n	n	n	n
COCCNC(=O)C(c1ccc(C)o1)N(Cc1ccco1)C(=O)c1snc(C(N)=O)c1N (stereo unspecified)	n	n	n	n	n	n
c1cc(-c2cc3cc(N4CCOCC4)ccc3o2)cs1	n	x	x	x	x	x
CCOc1ccc(CCNC(=O)C2CCCN(S(=O)(=O)c3c(C)n[nH]c3C)C2)cc1OCC (stereo unspecified)	n	n	n	n	n	n
CC(=O)Nc1ccc(NC(=O)C(C)n2nc([N+](=O)[O-])c(Br)c2C)cc1 (stereo unspecified)	n	n	n	n	n	n
